Screening results: PubChem BioAssay, several laboratories
Yeast growth inh = reduces growth of yeast BB579 in restrictive medium; S. cerevisiae BB579 growth, OD615, 48 h; inhibition, % at 10 µM; actives 0.51% (n = 140,000); AID 804;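 active = inhibition above a set limit, 3 SD over the mean compound inhibition, cut at about 44% in these data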
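Assay system – yeast BB579 (DeaD) · Dosing – single compound dose of 10 µM, 0.25% DMSO final · Detection – OD615 turbidity measurement · Buffer or medium – CSMM-D restrictive synthetic medium containing dextrose (glucose) · Benchmarks – positive control amphotericin B 10 µg/mL · Incubation – 48 h exposure, 30 °C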
SDO1 yeast rescue = compounds rescuing growth of sdo1-depleted yeast, bone marrow failure model | S. cerevisiae sdo1-depleted JHY4D growth rescue, OD600 30 h; hits give high values; pdr5 snq2 efflux-pump mutant strain | z-score at 10 µM | actives 0.21% (n = 140,000);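 active = z-score above 3 at both the 24 hr and the 30 hr optical density reads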
Yeast life ext = yeast lifespan extension. AID 775. actives 0.68% (n = 130,000). inhibition of the nicotinamide effect, % at 10 µM. S. cerevisiae growth with nicotinamide, OD615; deaD strain in restrictive glucose medium;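 active = inhibition above a set limit, placed 3 SD over the median of all compounds, cut at about 26% in these data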
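assay system = DeaD-strain S. cerevisiae | measured by = absorbance at 615 nm | probe or stimulus = nicotinamide 1.5 mM | buffer or medium = CSMM-D glucose medium, restrictive | times = 48 h at 30 °C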
RAM network inh = inhibitors of the yeast RAM network. S. cerevisiae dse1pr::URA3 reporter, 5-FOA growth OD615, 2 d; analog-sensitive cbk1-as2 kinase mutant strain. inhibition, % at 50 µM. actives 1.8% (n = 190,000);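 active = inhibition above a set limit, 3 SD over mean compound inhibition, cut at about 8.4% in these data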;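 also: inhibition rescues growth on 5-FOA so higher OD means more RAM inhibition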
Hits are given with their value. Compounds with a hit are over-represented: about 2.7% of the library has one in this group of screens.

COc1ccc2[nH]c3c(Cl)ncnc3c2c1 was read as Yeast growth inh 56, SDO1 yeast rescue inactive, Yeast life ext inactive and RAM network inh inactive.
`Oc1ccc(N=Nc2n[nH]c(-c3ccc(Br)cc3)n2)cc1` gave Yeast growth inh inactive, SDO1 yeast rescue inactive, Yeast life ext inactive and RAM network inh 8.8.
For CCCCOc1ccc(-c2cc(C(F)(F)F)c(C#N)c(SCC(=O)O)n2)cc1 the results were RAM network inh 8.4.
Screening FC(F)(F)c1ccc(Oc2ccc3ccccc3c2Br)nc1 returned Yeast growth inh inactive, SDO1 yeast rescue inactive, Yeast life ext inactive and RAM network inh inactive.
Screening COCc1ccc(O)c2ncccc12 returned Yeast growth inh inactive, SDO1 yeast rescue inactive, Yeast life ext inactive and RAM network inh inactive.
Screening COC(=O)CCCCC1SCC(NC(=O)c2ccccc2)C1OC(C)=O (stereo not given) returned RAM network inh 9.2.
`C/C(O)=c1/ccc2cccc3nc(C)nc1c23` gave Yeast growth inh 69.3, SDO1 yeast rescue inactive, Yeast life ext inactive and RAM network inh inactive.
Screening CC(C)c1nn2c(=O)cc(O)nc2s1 returned Yeast growth inh inactive, SDO1 yeast rescue inactive, Yeast life ext inactive and RAM network inh inactive.
`COc1ccc([N+](=O)[O-])cc1NC(=O)CSCc1ccc(Br)cc1` gave Yeast growth inh inactive, SDO1 yeast rescue inactive, Yeast life ext inactive and RAM network inh 10.6.
`Cc1nc2c3ccccc3nc(NNC(=O)CCC(=O)NCCC(C)C)n2n1` gave Yeast growth inh inactive, SDO1 yeast rescue inactive, Yeast life ext inactive and RAM network inh 9.2.
COc1ccc(O)c(-c2cc(-c3cccc(Br)c3)n[nH]2)c1 was read as Yeast growth inh inactive, SDO1 yeast rescue inactive, Yeast life ext inactive and RAM network inh 10.5.
For Cc1ccc2[nH]c(=O)c(CN(Cc3cccs3)Cc3nnnn3Cc3ccccc3)cc2c1 the results were Yeast growth inh inactive, SDO1 yeast rescue inactive, Yeast life ext inactive and RAM network inh inactive.
Screening CCCC(=O)C1=C(O)C(C(=O)OC)C(C)(C)CC1=Nc1ccc(N)cc1 (stereo not given) returned Yeast growth inh inactive, SDO1 yeast rescue inactive, Yeast life ext inactive and RAM network inh inactive.
`Cc1ccc2[nH]c(=O)c(CN(CCO)Cc3nnnn3CCc3ccccc3)cc2c1` gave Yeast growth inh inactive, SDO1 yeast rescue inactive, Yeast life ext 68.3 and RAM network inh inactive.
CS(=O)(=O)c1nc(-c2cccs2)cc(C(F)(F)F)n1 was read as Yeast growth inh inactive, SDO1 yeast rescue inactive, Yeast life ext 52 and RAM network inh inactive.
O=C(O)c1nn(-c2ccccc2)nc1-c1nn(-c2ccccc2)nc1C(=O)O was read as Yeast growth inh inactive, SDO1 yeast rescue inactive, Yeast life ext inactive and RAM network inh 8.9.
O=C(NCCc1nnc2ccc(NCc3ccc(Cl)cc3)nn12)c1ccccc1 was read as RAM network inh 8.5.
For Cc1nnc(SCC(=O)N(C)C2CCCCC2)s1 the results were RAM network inh inactive.
For Cc1ccc(O)c(-c2cc(C(F)(F)C(F)F)nc(-c3ccccc3)n2)c1 the results were Yeast growth inh inactive, SDO1 yeast rescue inactive, Yeast life ext inactive and RAM network inh 9.6.
`Cc1ccc(C(=O)c2ccc(C)cc2)cc1` gave RAM network inh inactive.
`N#Cc1cc(C(=O)c2cc(F)ccc2O)cn(-c2nccs2)c1=O` gave Yeast growth inh inactive, SDO1 yeast rescue inactive, Yeast life ext 41.4 and RAM network inh inactive.
For Cc1cc(/C=C2/C(=O)NN(c3ccccc3)C2=O)c(C)n1-c1ccc(O)cc1 the results were Yeast growth inh inactive, SDO1 yeast rescue inactive, Yeast life ext inactive and RAM network inh 9.9.
`CC(=O)c1ccc(-c2ccc(C(=O)N3CCCc4ccccc43)o2)cc1` gave RAM network inh 9.4.
C=CCNC(=O)c1cc(Cl)cc(Cl)c1 was read as RAM network inh inactive.
Screening Cc1nn(C)c(C)c1/C=C1/SC(=S)NC1=O returned Yeast growth inh inactive, SDO1 yeast rescue inactive, Yeast life ext inactive and RAM network inh inactive.
For c1ccc(-n2nnnc2SCc2cccc(CSc3nnnn3-c3ccccc3)n2)cc1 the results were Yeast growth inh inactive, SDO1 yeast rescue inactive and RAM network inh 8.9.
`COc1ccccc1C(=O)COC(=O)c1ccccc1OCC(=O)Nc1ccc(SC(F)F)cc1` gave Yeast growth inh inactive, SDO1 yeast rescue inactive, Yeast life ext inactive and RAM network inh 9.2.
Screening O=[N+]([O-])c1ccc(CSc2nc3ccccc3o2)cc1 returned Yeast growth inh inactive, SDO1 yeast rescue inactive, Yeast life ext inactive and RAM network inh inactive.
Cc1ccc(S(=O)(=O)N(C)C)cc1NC(=O)COC(=O)/C=C/c1cnc2ccccc2n1 was read as RAM network inh 8.9.
For CC1(C)Cc2c(c(N3CCOCC3)nc3sc4c(NCc5ccccc5)nnnc4c23)CS1 the results were Yeast growth inh inactive, SDO1 yeast rescue inactive, Yeast life ext inactive and RAM network inh 8.7.
Screening COc1ccc(Br)cc1C1Nc2ccccc2C(=O)N1NC(=O)c1ccncc1 (stereo not given) returned Yeast growth inh inactive, SDO1 yeast rescue inactive, Yeast life ext inactive and RAM network inh inactive.
CCOC(=O)Cc1nnc(NC(=O)CSc2ncc(-c3ccccc3)nn2)s1 was read as RAM network inh inactive.
Screening COc1ccc(-c2noc(CSc3nnc(CCc4ccccc4)n3-c3ccccc3)n2)cc1OC returned Yeast growth inh inactive, SDO1 yeast rescue inactive, Yeast life ext inactive and RAM network inh inactive.
`CC(OC(=O)c1nn(C(C)C)c(=O)c2ccccc12)C(=O)Nc1ncc(Cl)cc1Cl` (stereo not given) gave Yeast growth inh inactive, SDO1 yeast rescue inactive, Yeast life ext inactive and RAM network inh inactive.
Screening CC1CCCN(c2ccc(C(=O)NCc3ccc4c(c3)OCO4)cc2[N+](=O)[O-])C1 (stereo not given) returned Yeast growth inh inactive, SDO1 yeast rescue inactive, Yeast life ext inactive and RAM network inh 8.5.
Screening COc1cc(C(=O)O)c2ccccc2n1 returned RAM network inh inactive.
Screening Oc1c(CN2CCCCC2)cc(Br)c2cccnc12 returned Yeast growth inh 98, SDO1 yeast rescue inactive, Yeast life ext inactive and RAM network inh inactive.
`COc1ccc(S(=O)(=O)CCC(=O)Nc2cccc(OC)c2)cc1` gave RAM network inh inactive.
Screening COc1ccccc1OCCCn1cc(C#N)c2ccccc21 returned Yeast growth inh inactive, SDO1 yeast rescue inactive, Yeast life ext inactive and RAM network inh inactive.
For Cc1cc(NCCCn2ccnc2)n2nc(-c3ccc(Cl)cc3)cc2n1 the results were RAM network inh inactive.
Screening CCCCn1c(=NC(=O)c2ccco2)c(C(=O)OCC)cc2c(=O)n3ccccc3nc21 returned Yeast growth inh inactive, SDO1 yeast rescue inactive, Yeast life ext inactive and RAM network inh inactive.
